Measurements: ChEMBL document CHEMBL3865787, “Combinatorial synthesis, in silico, molecular and biochemical studies of tetrazole-derived organic selenides with increased selectivity against hepatocellular carcinoma” (Eur J Med Chem, 2016)
Activity calls are given as the source filed them. The rule behind the calls is not given here.

What was measured:
[1] = Antioxidant activity assessed as DPPH radical scavenging activity at 1 uM after 30 mins in absence of light by spectrophotometric analysis; assay type: functional
Summary of the method: (§1)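 Compounds were dissolved in methanol at 1 µM, and 200 µL was added to 0.4 mL of 0.1 mM DPPH in methanol. Mixtures stood 30 min in the dark and were read at 517 nm against a blank (no DPPH). The negative control used methanol in place of compound. I% = (Ablank − Asample)/Ablank × 100. Ascorbic acid was the reference. Means of 3 replicates.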

[2] = Antioxidant activity assessed as DPPH radical scavenging activity at 1 uM after 30 mins in absence of light by spectrophotometric analysis relative to ascorbic acid; assay type: functional; summary of the method: as §1
[3] = Cytotoxicity against human HepG2 cells assessed as reduction in cell viability after 48 hrs by MTT assay; assay type: functional, cell-based; details: HepG2, 48 h
Summary of the method: (§2)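 Cells were grown in DMEM with 10% calf serum and seeded at 50,000 cells/mL. They grew 2 days at 37 °C, 10% CO2, then took serial compound dilutions for 48 h. MTT (final 0.5 mg/mL) ran 2 h; formazan was washed, dissolved in DMSO and read at 590 nm. IC50 was taken from dose-response curves as the mean of two parallel experiments. 5-FU was the positive control. TI = IC50 WI-38/IC50 HepG2.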

[4] = Pro-oxidant activity as bleomycin-Fe2+ induced calf thymus DNA damage measured as absorbance at 2 mM after 1 hr by thiobarbituric acid-based assay; assay type: ADME; design: unit not given here; details: cattle, 2000 µM
Summary of the method: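 The mix held calf thymus DNA 0.5 mg/mL, bleomycin sulfate 0.05 mg/mL, MgCl2 5 mM, FeCl3 50 mM and sample 2 mM. Ascorbic acid was the positive control. Capped tubes were heated at 80 °C for 30 min, ice-cooled, shaken and centrifuged. DNA damage was read as the increase in absorbance at 532 nm. Means of 3 replicates.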

[5] = Cytotoxicity against human WI38 cells assessed as reduction in cell viability after 48 hrs by MTT assay; assay type: toxicity, cell-based, WI-38; summary of the method: as §2
[6] = Cytotoxicity against human MCF7 cells assessed as reduction in cell viability after 48 hrs by MTT assay; assay type: functional, cell-based; details: MCF7, 48 h; summary of the method: as §2
[7] = Therapeutic index, ratio of IC50 for human WI38 cells to IC50 for human HepG2 cells; assay type: cell-based; details: WI38 cells and HepG2 cells, read-out: Ratio IC50; summary of the method: as §2
[8] = Downregulation of Ki67 expression in human HepG2 cells at IC50 after 48 hrs by ELISA; assay type: functional, cell-based
Summary of the method: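 They were detached with trypsin and lysed by four rounds of ultrasonication before Ki-67 measurement. Comparison was with untreated cells; mean ± SD, ANOVA with LSD/Dunnett post hoc.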

[9] = Downregulation of Bcl2 expression in human HepG2 cells at IC50 after 48 hrs by ELISA; assay type: functional, cell-based
Summary of the method: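 For ELISA, lysates had biotin conjugate 2 h at 25 °C, then streptavidin-HRP 1 h at 25 °C, read at 450 nm. Comparison was with untreated cells; mean ± SD, ANOVA with LSD/Dunnett post hoc.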

[10] = Upregulation of caspase-8 expression in human HepG2 cells at IC50 after 48 hrs by ELISA; assay type: functional, cell-based
Summary of the method: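 Cells were trypsinized and lysed by liquid-nitrogen freeze–thaw. Lysates were incubated with HRP-conjugated anti-caspase-8 antibody for 30 min at 37 °C, with ELISA read-out at 450 nm. Levels were compared against untreated cells; mean ± SD, ANOVA with LSD/Dunnett post hoc.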

[11] = Glutathione peroxidase-like activity assessed as decrease in H2O2 reduction at 41 uM preincubated with compound followed by H2O2 addition after 3 mins by spectrophotometry based NADPH-reductase coupled assay
Summary of the method: (§3)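 Buffer: 50 mM phosphate with 0.1% Triton X-100, plus NADPH reagent (24 µmol glutathione, 12 U glutathione reductase, 4.8 µmol NADPH). Compound was at 41 µM and the reaction was started with 0.8 mM H2O2. A340 was followed for 3 min, giving ΔA/min. Rates were corrected for background H2O2/GSH reaction, and for compound absorbance where colored. Ebselen (41 µM) served as reference.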

[12] = Glutathione peroxidase-like activity assessed as decrease in H2O2 reduction at 41 uM preincubated with compound followed by H2O2 addition after 3 mins by spectrophotometry based NADPH-reductase coupled assay relative to ebselen; summary of the method: as §3

Structure (SMILES) | Activity [1] [%] | fold change (FC) [2] | IC50 [3] [µM] | Activity [4] | IC50 at 48 h [5] [µM] | IC50 [6] [µM] | selectivity ratio [7] | Activity [8] | Activity [9] | Activity [10] | Activity [11] | fold change (FC) [12]
Cc1ccc(C(Nc2ccc([Se][Se]c3ccc(NC(c4ccc(C)cc4)c4nnnn4C4CCCCC4)cc3)cc2)c2nnnn2C2CCCCC2)cc1 (stereo unspecified) | 22.9 | 0.3 | ≥ 100 | 79 | 56 | 78 | – | – | – | – | – | –
O=c1[nH]cc(F)c(=O)[nH]1 [FLUOROURACIL] | – | – | 8 | – | 4 | 3 | 0.5 | – | – | – | – | –
CC(C)C(Nc1ccc([Se][Se]c2ccc(NC(c3nnnn3Cc3ccccc3)C(C)C)cc2)cc1)c1nnnn1Cc1ccccc1 (stereo unspecified) | 20.5 | 0.2 | 10 | 92 | ≥ 100 | ≥ 100 | > 10 | Active | Active | Active | – | –
c1cc([Se][Se]c2ccc(NCc3nnnn3C3CCCCC3)cc2)ccc1NCc1nnnn1C1CCCCC1 | 19.4 | 0.2 | ≥ 100 | 96 | 68 | ≥ 100 | – | – | – | – | Active | –
CC(C)(C)n1nnnc1C(Nc1ccc([Se][Se]c2ccc(NC(c3ccco3)c3nnnn3C(C)(C)C)cc2)cc1)c1ccco1 (stereo unspecified) | 24 | 0.3 | 51 | 108 | 11 | 14 | – | – | – | – | Active | < 5
CC1=C([Se]c2ccc(NC(c3ccc(C)cc3)c3nnnn3C(C)(C)C)cc2)C(=O)c2ccccc2C1=O (stereo unspecified) | 93 | 1 | 47 | 90 | 36 | ≥ 100 | 0.8 | Active | Active | Active | Active | < 5
COc1ccc(Cn2nnnc2C(Nc2ccc([Se][Se]c3ccc(NC(c4ccco4)c4nnnn4Cc4ccc(OC)cc4OC)cc3)cc2)c2ccco2)c(OC)c1 (stereo unspecified) | 18.8 | 0.2 | ≥ 100 | 81 | 88 | ≥ 100 | – | – | – | – | Active | –
CC(C)C(Nc1ccc([Se][Se]c2ccc(NC(c3nnnn3C(C)(C)C)C(C)C)cc2)cc1)c1nnnn1C(C)(C)C (stereo unspecified) | 38.6 | 0.4 | 37 | 67 | ≥ 100 | ≥ 100 | > 3 | – | – | – | – | –
CC(=O)N(c1ccc([Se]C2=CC(=O)c3ccccc3C2=O)cc1)C(C(=O)NC(C)(C)C)c1ccc(C)cc1 (stereo unspecified) | – | – | 53 | – | 29 | 34 | > 0.5 | Active | Active | Active | – | –
COc1ccc(Cn2nnnc2C(Nc2ccc([Se][Se]c3ccc(NC(c4ccc(C)cc4)c4nnnn4Cc4ccc(OC)cc4OC)cc3)cc2)c2ccc(C)cc2)c(OC)c1 (stereo unspecified) | 22.1 | 0.2 | ≥ 100 | 130 | ≥ 100 | ≥ 100 | – | – | – | – | Active | < 5
COc1ccc(-n2nnnc2C(Nc2ccc([Se][Se]c3ccc(NC(c4nnnn4-c4ccc(OC)cc4)C(C)C)cc3)cc2)C(C)C)cc1 (stereo unspecified) | 30.5 | 0.3 | ≥ 100 | 77 | ≥ 100 | ≥ 100 | – | – | – | – | – | –
COC(CC(OC)OC)Cn1nnnc1C(Nc1ccc([Se][Se]c2ccc(NC(c3nnnn3CC(CC(OC)OC)OC)C(C)C)cc2)cc1)C(C)C (stereo unspecified) | 26.3 | 0.3 | 47 | 94 | ≥ 100 | ≥ 100 | > 2 | – | – | – | Active | –
CC(C)(C)n1nnnc1CNc1ccc([Se][Se]c2ccc(NCc3nnnn3C(C)(C)C)cc2)cc1 | 44.3 | 0.5 | 44 | 93 | 21 | 28 | – | – | – | – | Active | –
COc1ccc(Cn2nnnc2C(Nc2ccc([Se][Se]c3ccc(NC(c4nnnn4Cc4ccc(OC)cc4OC)C(C)C)cc3)cc2)C(C)C)c(OC)c1 (stereo unspecified) | 31.8 | 0.3 | 2 | 81 | 64 | 70 | 32 | – | – | – | Active | < 5
Cc1ccc(C(Nc2ccc([Se][Se]c3ccc(NC(c4ccc(C)cc4)c4nnnn4C(C)(C)C)cc3)cc2)c2nnnn2C(C)(C)C)cc1 (stereo unspecified) | 30.4 | 0.3 | 46 | 98 | 41 | 62 | – | – | – | – | – | –
CC(C)C(Nc1ccc([Se][Se]c2ccc(NC(c3nnnn3C3CCCCC3)C(C)C)cc2)cc1)c1nnnn1C1CCCCC1 (stereo unspecified) | 22.9 | 0.2 | ≥ 100 | 99 | 43 | 52 | – | – | – | – | – | –
CC1=C([Se]c2ccc(NCc3nnnn3C(C)(C)C)cc2)C(=O)c2ccccc2C1=O | 69 | 0.8 | 33 | 103 | 48 | 42 | 1.5 | – | – | – | – | –
c1coc(C(Nc2ccc([Se][Se]c3ccc(NC(c4ccco4)c4nnnn4C4CCCCC4)cc3)cc2)c2nnnn2C2CCCCC2)c1 (stereo unspecified) | 49.5 | 0.5 | 36 | 222 | 83 | ≥ 100 | 2 | – | – | – | Active | < 5
CC1=C([Se]c2ccc(NC(c3ccco3)c3nnnn3C(C)(C)C)cc2)C(=O)c2ccccc2C1=O (stereo unspecified) | 95.3 | 1 | 9 | 138 | 5 | ≥ 100 | 0.6 | Active | Active | Active | – | –
O=C1O[C@H]([C@@H](O)CO)C(O)=C1O [ASCORBIC ACID] | 96.5 | – | – | 310 | – | – | – | – | – | – | – | –
